Laboratory results as given in ChEMBL document CHEMBL3580554, “Design, synthesis, and anticonvulsant activity of new hybrid compounds derived from 2-(2,5-dioxopyrrolidin-1-yl)propanamides and 2-(2,5-dioxopyrrolidin-1-yl)butanamides” (J Med Chem, 2015).

Columns and labels:
Mus musculus [1] = test: Anticonvulsant activity in Swiss mouse assessed as protection against seizures at 100 mg/kg, ip dosed 0.25 hrs before initiation of maximal electroconvulsions by maximal electroshock test; type: functional
In short: (§1)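 Mice were dosed i.p. at a fixed 300 or 100 mg/kg (6 Hz: 100 mg/kg only). Protection was then scored against MES, sc PTZ or 6 Hz seizures at pretreatment times of 0.25, 0.5, 1 and 2 h. Groups were four mice, scored as number protected / number tested. This also gives the time course and time of peak effect.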

Mus musculus [2] = test: Anticonvulsant activity in Swiss mouse assessed as protection against seizures at 100 mg/kg, ip dosed 2 hrs before initiation of maximal electroconvulsions by maximal electroshock test; type: functional; in short: as §1
Mus musculus [3] = test: Anticonvulsant activity in Swiss mouse assessed as protection against seizures at 300 mg/kg, ip dosed 0.5 hrs before initiation of maximal electroconvulsions by maximal electroshock test; type: functional; in short: as §1
Mus musculus [4] = test: Anticonvulsant activity in Swiss mouse assessed as protection against seizures at 300 mg/kg, ip dosed 2 hrs before initiation of maximal electroconvulsions by maximal electroshock test; type: functional; in short: as §1
Mus musculus [5] = test: Anticonvulsant activity in Swiss mouse assessed as protection against seizures at 100 mg/kg, ip dosed 0.5 hrs before initiation of maximal electroconvulsions by maximal electroshock test; type: functional; in short: as §1
Mus musculus [6] = test: Anticonvulsant activity in Swiss mouse assessed as protection against seizures at 300 mg/kg, ip dosed 1 hr before initiation of maximal electroconvulsions by maximal electroshock test; type: functional; in short: as §1
Mus musculus [7] = test: Anticonvulsant activity in ip dosed Swiss mouse assessed as protection against seizures measured at 0.25 hrs of time to peak effect by maximal electroshock test; type: functional
In short: (§2)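 Median effective doses (ED50, mg/kg) were determined i.p. in mice at the time of peak effect in the MES, sc PTZ or 6 Hz tests. Only compounds giving at least 50% protection at 100 mg/kg in that test were taken forward.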

Mus musculus [8] = test: Anticonvulsant activity in Swiss mouse assessed as protection against seizures at 300 mg/kg, ip dosed 0.25 hrs before initiation of maximal electroconvulsions by maximal electroshock test; type: functional; in short: as §1
Mus musculus [9] = test: Anticonvulsant activity in Swiss mouse assessed as protection against seizures at 100 mg/kg, ip dosed 1 hr before initiation of maximal electroconvulsions by maximal electroshock test; type: functional; in short: as §1
Mus musculus [10] = species: Mus musculus; test: Protective index, ratio of neurotoxic TD50 in Swiss mouse by Chimney test to anticonvulsant ED50 in Swiss mouse measured at 0.25 hrs of time to peak effect by 6 Hz test by 6 Hz psychomotor seizure test; type: functional
In short: (§3)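 Protective index was calculated as TD50 (chimney test, mouse, i.p.) divided by ED50 from the matching MES, sc PTZ or 6 Hz test, both taken at the time of peak effect.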

Mus musculus [11] = test: Anticonvulsant activity in Swiss mouse assessed as protection against seizures at 300 mg/kg, ip dosed 0.5 hrs before pentylenetetrazole challenge by subcutaneous pentylenetetrazole seizure test; type: functional; in short: as §1
Mus musculus [12] = test: Anticonvulsant activity in Swiss mouse assessed as protection against seizures at 100 mg/kg, ip dosed 0.5 hrs before pentylenetetrazole challenge by subcutaneous pentylenetetrazole seizure test; type: functional; in short: as §1
Mus musculus [13] = species: Mus musculus; test: Protective index, ratio of neurotoxic TD50 in Swiss mouse by Chimney test to anticonvulsant ED50 in Swiss mouse measured at 0.25 hrs of time to peak effect by maximal electroshock test; in short: as §3
Mus musculus [14] = test: Anticonvulsant activity in Swiss mouse assessed as protection against seizures at 300 mg/kg, ip dosed 2 hrs before pentylenetetrazole challenge by subcutaneous pentylenetetrazole seizure test; type: functional; in short: as §1
Mus musculus [15] = test: Anticonvulsant activity in Swiss mouse assessed as protection against seizures at 300 mg/kg, ip dosed 0.25 hrs before pentylenetetrazole challenge by subcutaneous pentylenetetrazole seizure test; type: functional; in short: as §1
Mus musculus [16] = test: Anticonvulsant activity in ip dosed Swiss mouse assessed as protection against seizures measured at 0.25 hrs of time to peak effect by 6 Hz test by 6 Hz psychomotor seizure test; type: functional; in short: as §2
Mus musculus [17] = test: Anticonvulsant activity in Swiss mouse model of 6 Hz psychomotor seizure mode assessed as protection against seizures at 100 mg/kg, ip dosed 0.25 hrs before 6 Hz electrical stimulation by 6 Hz test; type: functional; in short: as §1
Mus musculus [18] = test: Anticonvulsant activity in Swiss mouse assessed as protection against seizures at 300 mg/kg, ip dosed 1 hr before pentylenetetrazole challenge by subcutaneous pentylenetetrazole seizure test; type: functional; in short: as §1
[19] = Toxicity in ip dosed Swiss mouse assessed as induction of motor performance impairment measured within 60 seconds measured at 0.25 hrs of time to peak effect by Chimney test; type: organism-based; details: in vivo
In short: (§4)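 Neurotoxicity was measured i.p. in mice by the chimney test for motor impairment. It was given as the median neurotoxic dose (TD50, mg/kg) at the time of peak effect.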

Mus musculus [20] = test: Protective index, ratio of neurotoxic TD50 in Swiss mouse by Chimney test to anticonvulsant ED50 in Swiss mouse measured at 0.25 hrs of time to peak effect by subcutaneous pentylenetetrazole seizure test; type: functional; in short: as §3
Mus musculus [21] = test: Anticonvulsant activity in ip dosed Swiss mouse assessed as protection against seizures measured at 0.25 hrs of time to peak effect by subcutaneous pentylenetetrazole seizure test; type: functional; in short: as §2
Mus musculus [22] = test: Anticonvulsant activity in Swiss mouse model of 6 Hz psychomotor seizure mode assessed as protection against seizures at 100 mg/kg, ip dosed 0.5 hrs before 6 Hz electrical stimulation by 6 Hz test; type: functional; in short: as §1
Mus musculus [23] = test: Anticonvulsant activity in Swiss mouse assessed as protection against seizures at 100 mg/kg, ip dosed 2 hrs before pentylenetetrazole challenge by subcutaneous pentylenetetrazole seizure test; type: functional; in short: as §1
Mus musculus [24] = test: Anticonvulsant activity in Swiss mouse assessed as protection against seizures at 100 mg/kg, ip dosed 1 hr before pentylenetetrazole challenge by subcutaneous pentylenetetrazole seizure test; type: functional; in short: as §1
Mus musculus [25] = test: Anticonvulsant activity in Swiss mouse model of 6 Hz psychomotor seizure mode assessed as protection against seizures at 100 mg/kg, ip dosed 1 hr before 6 Hz electrical stimulation by 6 Hz test; type: functional; in short: as §1
Mus musculus [26] = test: Anticonvulsant activity in Swiss mouse model of 6 Hz psychomotor seizure mode assessed as protection against seizures at 100 mg/kg, ip dosed 2 hrs before 6 Hz electrical stimulation by 6 Hz test; type: functional; in short: as §1
Mus musculus [27] = test: Anticonvulsant activity in Swiss mouse assessed as protection against seizures at 100 mg/kg, ip dosed 0.25 hrs before pentylenetetrazole challenge by subcutaneous pentylenetetrazole seizure test; type: functional; in short: as §1
Mus musculus [28] = test: Anticonvulsant activity in ip dosed Swiss mouse assessed as protection against seizures measured at 0.5 hrs of time to peak effect by maximal electroshock test; type: functional; in short: as §2
[29] = Toxicity in ip dosed Swiss mouse assessed as induction of motor performance impairment measured within 60 seconds measured at 0.5 hrs of time to peak effect by Chimney test; type: organism-based; details: in vivo; in short: as §4
Mus musculus [30] = species: Mus musculus; test: Protective index, ratio of neurotoxic TD50 in Swiss mouse by Chimney test to anticonvulsant ED50 in Swiss mouse measured at 0.5 hrs of time to peak effect by maximal electroshock test; in short: as §3
Mus musculus [31] = test: Anticonvulsant activity in ip dosed Swiss mouse assessed as protection against seizures measured at 0.5 hrs of time to peak effect by 6 Hz test by 6 Hz psychomotor seizure test; type: functional; in short: as §2
Mus musculus [32] = species: Mus musculus; test: Protective index, ratio of neurotoxic TD50 in Swiss mouse by Chimney test to anticonvulsant ED50 in Swiss mouse measured at 0.5 hrs of time to peak effect by 6 Hz test by 6 Hz psychomotor seizure test; type: functional; in short: as §3
Mus musculus [33] = test: Anticonvulsant activity in ip dosed Swiss mouse assessed as protection against seizures measured at 0.5 hrs of time to peak effect by subcutaneous pentylenetetrazole seizure test; type: functional; in short: as §2

Compound | Activity (Mus musculus [1]) [%] | Activity (Mus musculus [2]) [%] | Activity (Mus musculus [3]) [%] | Activity (Mus musculus [4]) [%] | Activity (Mus musculus [5]) [%] | Activity (Mus musculus [6]) [%] | ED50 (Mus musculus [7]) [mg/kg] | Activity (Mus musculus [8]) [%] | Activity (Mus musculus [9]) [%] | further results
CC(C(=O)N1CCN(c2ccccc2F)CC1)N1C(=O)CCC1=O (racemic) | 75 | 0 | 50 | 25 | 0 | 50 | 151 | 100 | 0 | 
CC(C(=O)N1CCN(c2cccc(F)c2)CC1)N1C(=O)CCC1=O (racemic) | 75 | 0 | 50 | 100 | 0 | 75 | 137 | 100 | 0 | 
CC(C(=O)N1CCN(c2ccc(F)cc2)CC1)N1C(=O)CCC1=O (racemic) | 75 | 0 | 50 | 50 | 0 | 25 | 130 | 100 | 0 | 
CC(C(=O)N1CCN(c2ccccc2C(F)(F)F)CC1)N1C(=O)CCC1=O (racemic) | 100 | 0 | 100 | 75 | 25 | 75 | 75.5 | 100 | 25 | Ratio TD50/ED50 (Mus musculus [10]): 2.01; Activity (Mus musculus [11]): 100%; Activity (Mus musculus [12]): 75%; Ratio TD50/ED50 (Mus musculus [13]): 1.97; Activity (Mus musculus [14]): 50%; Activity (Mus musculus [15]): 100%; ED50 (Mus musculus [16]): 74.2 mg/kg; Activity (Mus musculus [17]): 100%; Activity (Mus musculus [18]): 75%; TD50 at 0.25 h [19]: 149 mg/kg; Ratio TD50/ED50 (Mus musculus [20]): 1.71; ED50 (Mus musculus [21]): 87.1 mg/kg; Activity (Mus musculus [22]): 25%; Activity (Mus musculus [23]): 0%; Activity (Mus musculus [24]): 25%; Activity (Mus musculus [25]): 0%; Activity (Mus musculus [26]): 0%; Activity (Mus musculus [27]): 100%
CCC(C(=O)N1CCN(c2ccccc2)CC1)N1C(=O)CCC1=O (racemic) | 25 | 0 | 75 | 25 | 25 | 75 | 149 | 75 | 0 | 
CCC(C(=O)N1CCN(c2cccc(Cl)c2)CC1)N1C(=O)CCC1=O (racemic) | 50 | 0 | 50 | 25 | 50 | 100 |  | 75 | 0 | ED50 (Mus musculus [28]): 138 mg/kg
CCC1(C)CC(=O)NC1=O (centres undefined) [ETHOSUXIMIDE] |  |  |  |  |  |  | > 500 |  |  | ED50 (Mus musculus [16]): > 200 mg/kg; TD50 at 0.25 h [19]: 722 mg/kg; Ratio TD50/ED50 (Mus musculus [20]): 4.89; ED50 (Mus musculus [21]): 148 mg/kg
COC[C@@H](NC(C)=O)C(=O)NCc1ccccc1 [LACOSAMIDE] |  |  |  |  |  |  |  |  |  | TD50 at 0.5 h [29]: 33.7 mg/kg; Ratio TD50/ED50 (Mus musculus [30]): 3.6; ED50 (Mus musculus [28]): 9.4 mg/kg; ED50 (Mus musculus [31]): 6.4 mg/kg; Ratio TD50/ED50 (Mus musculus [32]): 5.26; ED50 (Mus musculus [33]): > 500 mg/kg
CCCC(CCC)C(=O)O [VALPROIC ACID] |  |  |  |  |  |  |  |  |  | ED50 (Mus musculus [31]): 130 mg/kg
